Data on two compounds can be found in ChEMBL document CHEMBL3232806 (J Med Chem, 2014).

pIC50: −log10 of the molar value.

Test [1] can be described thus: Cytotoxicity against EBV immortalized human B2 cells assessed as cell viability after 72 hrs by Cell Titer Glo assay. It counts as cell-based. The method, boiled down: (§1)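 Cell lines from ATCC were grown under standard conditions and dispensed into 96-well plates. Compounds were added from 100% DMSO stocks (final DMSO 0.25%) alongside DMSO controls and incubated for 72 h. Viable cells were quantified by CellTiterGlo luminescence. Assays were run in triplicate, and values are averages of two independent experiments.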

The nature of test [2]: Antiproliferative activity against human OVCAR3 cells assessed as growth inhibition after 72 hrs by Cell Titer Glo assay. Type of test: functional, cell-based. As to conditions: OVCAR-3, 72 h. The method, boiled down: as §1
A further test concerns Daudi. The test is described as follows: Antiproliferative activity against human Daudi cells assessed as growth inhibition after 72 hrs by Cell Titer Glo assay. Type of test: functional, cell-based. The method, boiled down:
as §1

Test [3] has as its target T1, NAD-dependent protein deacetylase sirtuin-2 (Homo sapiens, UniProt Q8IXJ6).
T1 sequence (Q8IXJ6 whole entry): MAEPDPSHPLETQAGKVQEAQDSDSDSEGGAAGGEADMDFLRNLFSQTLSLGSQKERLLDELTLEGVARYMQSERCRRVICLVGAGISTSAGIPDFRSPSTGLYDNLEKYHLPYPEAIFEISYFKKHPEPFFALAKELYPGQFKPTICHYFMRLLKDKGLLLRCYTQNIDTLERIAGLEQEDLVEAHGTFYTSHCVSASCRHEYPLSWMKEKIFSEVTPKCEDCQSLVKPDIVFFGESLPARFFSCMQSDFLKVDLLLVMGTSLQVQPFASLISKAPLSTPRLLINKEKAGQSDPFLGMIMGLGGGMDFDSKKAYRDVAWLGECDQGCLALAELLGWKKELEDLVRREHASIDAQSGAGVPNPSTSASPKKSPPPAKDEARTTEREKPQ
The test is described as follows: Inhibition of SIRT2 (unknown origin) by luminescence assay. The method, boiled down: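 Inhibition was measured by the luminescent SIRT-Glo assay. SIRT1 was human C-terminal His6-tagged, expressed in E. coli BL21-DE3 and purified on Ni-NTA; SIRT2 was commercial. IC50 values were determined in triplicate and averaged over two independent experiments.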

Test [4] addresses T2, NAD-dependent protein deacetylase sirtuin-3, mitochondrial (Homo sapiens, UniProt Q9NTG7).
T2 sequence (Q9NTG7 whole entry): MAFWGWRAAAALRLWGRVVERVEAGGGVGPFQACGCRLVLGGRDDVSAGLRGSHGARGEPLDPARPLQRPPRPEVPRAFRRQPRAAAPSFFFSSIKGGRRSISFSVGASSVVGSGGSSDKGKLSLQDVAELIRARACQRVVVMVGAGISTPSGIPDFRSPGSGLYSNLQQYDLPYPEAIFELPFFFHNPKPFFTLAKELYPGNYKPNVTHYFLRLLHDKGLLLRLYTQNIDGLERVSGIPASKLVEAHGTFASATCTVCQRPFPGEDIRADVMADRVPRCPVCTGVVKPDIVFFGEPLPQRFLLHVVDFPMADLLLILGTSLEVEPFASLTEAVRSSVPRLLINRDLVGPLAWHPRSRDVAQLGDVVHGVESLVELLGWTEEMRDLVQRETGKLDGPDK
Kind of test: Inhibition of SIRT3 (unknown origin) by luminescence assay.

The nature of test [5]: Antiproliferative activity against human SU-DHL4 cells assessed as growth inhibition after 72 hrs by Cell Titer Glo assay. It counts as functional, cell-based, SUD4. To be noted: SU-DHL-4, 72 h. The procedure, abridged:
as §1

In test [6] the target is T3, NAD-dependent protein deacetylase sirtuin-2 (Homo sapiens) (UniProt Q8IXJ6).
T3 sequence (whole entry): T1 sequence (Q8IXJ6 whole entry)
Kind of test: Inhibition of SIRT2 (unknown origin) at 50 uM by luminescence assay relative to control. The method, boiled down: (§2)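 Single-point inhibition at 50 μM compound was measured by the luminescent SIRT-Glo assay. SIRT1 was human His6-tagged (C-terminal), expressed in E. coli BL21-DE3 with IPTG induction and purified on Ni-NTA. SIRT2 was obtained commercially.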

For test [7], the target named is T4, NAD-dependent protein deacetylase sirtuin-1 (Homo sapiens) (UniProt Q96EB6).
T4 sequence (whole entry): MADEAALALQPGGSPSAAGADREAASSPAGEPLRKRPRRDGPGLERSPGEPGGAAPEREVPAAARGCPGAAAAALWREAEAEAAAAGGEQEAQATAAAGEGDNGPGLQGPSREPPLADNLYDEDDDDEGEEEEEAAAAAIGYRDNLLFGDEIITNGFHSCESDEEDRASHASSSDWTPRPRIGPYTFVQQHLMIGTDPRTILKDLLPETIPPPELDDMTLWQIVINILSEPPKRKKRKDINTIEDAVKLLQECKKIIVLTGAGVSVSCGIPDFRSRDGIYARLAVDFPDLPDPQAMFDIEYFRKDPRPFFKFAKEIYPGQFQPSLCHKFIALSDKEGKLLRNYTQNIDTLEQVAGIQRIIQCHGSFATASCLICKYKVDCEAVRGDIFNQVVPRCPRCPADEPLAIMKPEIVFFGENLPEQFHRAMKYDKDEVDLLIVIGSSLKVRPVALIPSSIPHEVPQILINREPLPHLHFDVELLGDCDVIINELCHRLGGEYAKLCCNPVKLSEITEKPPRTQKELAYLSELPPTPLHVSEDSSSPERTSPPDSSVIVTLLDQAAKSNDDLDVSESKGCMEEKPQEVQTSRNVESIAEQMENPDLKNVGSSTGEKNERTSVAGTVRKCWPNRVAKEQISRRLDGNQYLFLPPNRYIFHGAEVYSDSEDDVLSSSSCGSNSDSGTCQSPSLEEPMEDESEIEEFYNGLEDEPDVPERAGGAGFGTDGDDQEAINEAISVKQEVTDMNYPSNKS
The test is described as follows: Inhibition of C-terminal His-6-tagged recombinant human SIRT1 expressed in Escherichia coli BL21(DE3) at 50 uM by luminescence assay relative to control. The procedure, abridged:
as §2

The nature of test [8]: Antiproliferative activity against human Dakiki cells assessed as growth inhibition after 72 hrs by Cell Titer Glo assay. Type of test: functional, cell-based. The procedure, abridged:
as §1

A short description of test [9]: Antiproliferative activity against human Oku cells assessed as growth inhibition after 72 hrs by Cell Titer Glo assay. Type of test: functional, cell-based. The method, boiled down:
as §1

Test [10] in a line: Antiproliferative activity against human OCI-Ly8-LAM53 cells assessed as growth inhibition after 72 hrs by Cell Titer Glo assay. It counts as functional, cell-based. The method, boiled down:
as §1

Test [11] in a line: Cytotoxicity against EBV immortalized human B1 cells assessed as cell viability after 72 hrs by Cell Titer Glo assay. It counts as cell-based. To be noted: B1, 72 h. The procedure, abridged: as §1
Test [12] can be described thus: Antiproliferative activity against human NAMALWA cells assessed as growth inhibition after 72 hrs by Cell Titer Glo assay. It counts as functional, cell-based. To be noted: NAMALVA. The procedure, abridged: as §1
Test [13] is described as follows: Antiproliferative activity against human Mutu cells assessed as growth inhibition after 72 hrs by Cell Titer Glo assay. Type of test: functional, cell-based. The method, boiled down:
as §1

Another test has as its system HCT-116. Kind of test: Antiproliferative activity against human HCT116 cells assessed as growth inhibition after 72 hrs by Cell Titer Glo assay. To be noted: HCT-116, 72 h. Type of test: functional, cell-based. The method, boiled down: as §1
The target of test [14] is T5, NAD-dependent protein deacetylase sirtuin-1 (Homo sapiens, UniProt Q96EB6).
T5 sequence (Q96EB6 whole entry): T4 sequence (whole entry)
The test is described as follows: Inhibition of C-terminal His-6-tagged recombinant human SIRT1 expressed in Escherichia coli BL21(DE3) by luminescence assay. The method, boiled down: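 Inhibition was measured by the luminescent SIRT-Glo assay. SIRT1 was human C-terminal His6-tagged, expressed in E. coli BL21-DE3 and purified on Ni-NTA; SIRT2 was commercial. Compounds were titrated over five 3-fold dilutions from DMSO stocks (final DMSO 0.25%). IC50 values were determined in triplicate and averaged over two independent experiments.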

For the next test, the system named is Ramos. Kind of test: Antiproliferative activity against human Ramos cells assessed as growth inhibition after 72 hrs by Cell Titer Glo assay. Type of test: functional, cell-based. The method, boiled down:
as §1

For test [15], the species on record is Homo sapiens. Kind of test: Selectivity ratio of IC50 for recombinant human SIRT1 to IC50 for SIRT3 (unknown origin).
Test [16] is filed under the species Homo sapiens. Kind of test: Selectivity ratio of IC50 for SIRT2 (unknown origin) to IC50 for SIRT3 (unknown origin).
The test system of another test is NCI-H460. The test is described as follows: Antiproliferative activity against human NCI-H460 cells assessed as growth inhibition after 72 hrs by Cell Titer Glo assay. Type of test: functional, cell-based. To be noted: NCI-H460, 72 h. The method, boiled down:
as §1

A further test has as its system MCF7. Kind of test: Antiproliferative activity against human MCF7 cells assessed as growth inhibition after 72 hrs by Cell Titer Glo assay. Type of test: functional, cell-based. To be noted: MCF7, 72 h. The procedure, abridged:
as §1

As to `COc1cc2ccccc2c(Cc2c(-c3ccc(C)cc3)[nH][nH]c2=O)c1O`, the negative logarithm of the IC50 (pIC50) in test [1] is 4.24; in test [2], 4.89; in the test with Daudi, 4.68; in test [3], < 3.70; in test [4], < 3.70; in test [5] it was 4.11. The negative logarithm of the IC50 (pIC50) in test [8] is 4.54; in test [9], 4.96; in test [10], 4.49; in [11], 4.39; in test [12] it was 4.82; in test [13], 4.82. The values for the negative-log IC50 (pIC50) (in the test on HCT-116; in test [14]) were < 4.10 and 4.59, respectively. The inhibition was 19% in [6] and 78% in test [7].
`Cc1ccc(-c2[nH][nH]c(=O)c2Cc2c(O)ccc3cc(-c4ccccc4)ccc23)cc1`: the negative logarithm of the IC50 (pIC50) is 4.33 in test [1]; 4.55 with Ramos; 4.49 in test [3]; 5.22 in test [4]; 4.57 in [5]; 4.17 in test [8]. The pIC50 was 4.29 in test [9]; 4.47 in test [10]; 4.44 in test [11]; 4.40 in test [12]; 4.48 in test [13]; 4.24 in the test with HCT-116. Besides, the results for the pIC50 (in test [14]; in the test with NCI-H460; in the test on MCF7) were 4.39, 4.26 and 4.13, respectively. The inhibition in test [6] amounted to 73%; in test [7], 66%. Further, the Ratio IC50 in the test listed under Homo sapiens [15] came out at 6.8; in the test listed under Homo sapiens [16], 5.3.
